# Results pooled from the literature.
# Compare with care: the assays were run in different laboratories.
# ADRA1A: Alpha-1A adrenergic receptor (ADRA1A, Homo sapiens, UniProt P35348)
# MAL12: Alpha-glucosidase MAL12 (MAL12, Saccharomyces cerevisiae S288c, UniProt P53341)
# rep main protease: Replicase polyprotein 1ab, main protease (rep, Severe acute respiratory syndrome coronavirus 2, UniProt P0DTD1)
# HRH2: Histamine H2 receptor (HRH2, Homo sapiens, UniProt P25021)
SMILES,target,effect on,mode,method,concentration,quantity,result
COc1cc2c3c(c1OC)-c1c(cccc1OC)CC3N(C)CC2 (racemic),ADRA1A,ligand displacement,,radioligand,10 µM,inhibition,65%
CN1C(=S)N(c2ccccc2)C(=O)/C1=C1/C(=O)N(C)c2ccc(Cl)cc21,MAL12,enzyme activity,inhibitor,absorbance,200 µM,inhibition,54.2%
COc1cc(O)c2c(=O)c(OC)c(-c3ccccc3)oc2c1,rep main protease,enzyme activity,inhibitor,,10 µM,inhibition,3.04%
c1cncc([C@@H]2CCCN2)c1,HRH2,ligand displacement,,,50 µM,inhibition,-6.37%
O=C(O[C@@H]1Cc2c(O)cc(O)cc2O[C@@H]1c1ccc(O)c(O)c1)c1cc(O)c(O)c(O)c1,rep main protease,enzyme activity,inhibitor,,,kinact/KI,9.76 M⁻¹ s⁻¹
CN1C(=O)/C(=N\Nc2ncc(-c3cc4ccccc4oc3=O)s2)c2cc(Cl)ccc21,MAL12,enzyme activity,inhibitor,absorbance,100 µM,inhibition,48.3%
CC(C)CC(=O)OC[C@H]1O[C@@](C#N)(c2ccc3c(N)ncnn23)[C@H](O)[C@@H]1O,ADRA1A,cell-free assay,,,20 µM,inhibition,3%
COc1ccc(-c2cc(=O)c3c(O)cc(OC)cc3o2)cc1,rep main protease,enzyme activity,inhibitor,,10 µM,inhibition,3.99%
COc1cc2cc3c4c(cc(OC)c(OC)c4c2cc1OC)CCN3C,ADRA1A,ligand displacement,,radioligand,10 µM,inhibition,19%
[2H]c1c([2H])c([C@]2([2H])CCCN2C(=O)C(C)(C)Oc2ccc3cn[nH]c3c2)c([2H])c([2H])c1C([2H])([2H])[2H],"Homeodomain-interacting protein kinase 4 (HIPK4, Homo sapiens, UniProt Q8NE63)",binding,,competition with immobilised ligand,1 µM,remaining binding,59%
O=C(O)c1cc(O)c(O)c(O)c1,rep main protease,enzyme activity,inhibitor,,,kinact,0.00079 s⁻¹
CN1CCC[C@H]1c1cccnc1,HRH2,ligand displacement,,,50 µM,inhibition,3.47%
COc1cc(O)c2c(=O)c(OC)c(-c3ccc(OC)c(OC)c3)oc2c1,rep main protease,enzyme activity,inhibitor,,10 µM,inhibition,5.84%
O=c1c(O)c(-c2ccc(O)cc2)oc2c(O)c(O)cc(O)c12,rep main protease,enzyme activity,inhibitor,,,kinact,0.000152 s⁻¹
COc1cc2c(cc1OC)-c1c(OC)c(OC)cc3c1[C@H](C2)N(C)CC3,ADRA1A,ligand displacement,,radioligand,10 µM,inhibition,82%
CCc1ccc(N2C(=O)/C(=C3/C(=O)N(C)c4ccc(Cl)cc43)NC2=S)cc1,MAL12,enzyme activity,inhibitor,absorbance,200 µM,inhibition,62.1%
